Each structure is given as a SMILES string. Active and inactive are the calls of the source. The rule behind the calls is not given here.

The target in data set [1] is Voltage-gated inwardly rectifying potassium channel KCNH2 (Homo sapiens, UniProt Q12809). Kind of data set: Inhibition of hERG expressed in CHO cells at 1 to 10 uM incubated for 300 secs by patch-clamp method. In kind it is toxicity, cell-based. Conditions: 5 min, dose 1-10 µM, time 300 sec.
Data set [2] in a line: Toxicity in BALB/c mouse implanted with mouse 4T1-Luc cells assessed as adverse effects at 10 mg/kg, ip administered thrice a week for 21 days. The format is organism-based. Conditions: in vivo, 504 h, time 21 day. The method, boiled down:
(§1)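 Mice received 4T1-Luc cells subcutaneously in flank (1 × 10^6 cells, 50:50 PBS/Matrigel), tumors grown 7 days to about 50 mm³, then randomized (n = 5). Vehicle (DMSO/cremophor/normal saline 5:5:90), 10 mg/kg test drug, anti-mouse PD-L1 10 mg/kg, or both given i.p. thrice weekly for 21 days. Tumor volume by caliper (3.14 × L × W × H/6), tumors excised and weighed; toxicity judged by body weight loss.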

A short description of data set [3]: Toxicity in BALB/c mouse implanted with mouse 4T1-Luc cells assessed as adverse effects at 10 mg/kg, ip administered thrice a week for 21 days in presence of anti-mouse PD-L1. The format is organism-based. Conditions: in vivo, 504 h, time 21 day. The method, boiled down: as §1
Data set [4] is described as follows: AUC (0 to t) in CrljOri:CD1 mouse at 2 mg/kg, iv measured for 24 hrs by LC-MS/MS analysis. The format is ADME, organism-based. Conditions: in vivo. The arrangement: dose 2 mg/kg, time 24 hrs, route iv. The method, boiled down:
(§2)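 Male CrljOri:CD1 mice, 7 weeks old (about 31.4 g), given single i.v. 2 mg/5 mL/kg or oral 10 mg/10 mL/kg dose in 5% DMSO/40% PEG 400/55% DW, cross-over design (n = 3). Retro-orbital blood taken 5 min (i.v. only) to 24 h into heparinized tubes. Plasma separated at 4 °C, stored at -15 °C, analysed by LC-MS/MS.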

Data set [5] in a line: Cmax in CrljOri:CD1 mouse at 2 mg/kg, iv measured for 24 hrs by LC-MS/MS analysis. Conditions: in vivo. The arrangement: time 24 hrs, dose 2 mg/kg, route iv. The format is ADME, organism-based. The method, boiled down:
as §2

Data set [6] in a line: Tmax in CrljOri:CD1 mouse at 2 mg/kg, iv measured for 24 hrs by LC-MS/MS analysis. In kind it is ADME, organism-based. Conditions: in vivo. The method, boiled down:
as §2

The nature of data set [7]: Clearance in CrljOri:CD1 mouse at 2 mg/kg, iv measured for 24 hrs by LC-MS/MS analysis. The format is ADME, organism-based. Conditions: in vivo. The method, boiled down: as §2
Data set [8] in a line: Volume of distribution at steady state in CrljOri:CD1 mouse at 2 mg/kg, iv measured for 24 hrs by LC-MS/MS analysis. Conditions: in vivo. The format is ADME, organism-based. The method, boiled down:
as §2

Data set [9] is described as follows: Half life in CrljOri:CD1 mouse at 2 mg/kg, iv measured for 24 hrs by LC-MS/MS analysis. The format is ADME, organism-based. Conditions: in vivo. The method, boiled down: as §2
Data set [10] can be described thus: AUC (0 to t) in CrljOri:CD1 mouse at 10 mg/kg, po measured for 24 hrs by LC-MS/MS analysis. The arrangement: time 24 hrs, dose 10 mg/kg, route po. Conditions: in vivo. The format is ADME, organism-based. The method, boiled down: as §2
Data set [11] in a line: Cmax in CrljOri:CD1 mouse at 10 mg/kg, po measured for 24 hrs by LC-MS/MS analysis. In kind it is ADME, organism-based. Further details: time 24 hrs, dose 10 mg/kg, route po. Conditions: in vivo. The method, boiled down: as §2
Data set [12] can be described thus: Tmax in CrljOri:CD1 mouse at 10 mg/kg, po measured for 24 hrs by LC-MS/MS analysis. The format is ADME, organism-based. Conditions: in vivo. The method, boiled down: as §2
Data set [13] in a line: Half life in CrljOri:CD1 mouse at 10 mg/kg, po measured for 24 hrs by LC-MS/MS analysis. In kind it is ADME, organism-based. Conditions: in vivo. The method, boiled down: as §2
Data set [14] in a line: Oral bioavailability in CrljOri:CD1 mouse at 10 mg/kg measured for 24 hrs by LC-MS/MS analysis. In kind it is ADME, organism-based. Conditions: in vivo. The method, boiled down:
as §2

The nature of data set [15]: Antitumor activity against mouse 4T1-Luc cells implanted in BALB/c mouse assessed as tumor growth inhibition at 10 mg/kg, ip administered thrice a week for 21 days relative to control. The format is functional. Conditions: 504 h, time 21 day, read-out: TGI. The method, boiled down: as §1
A short description of data set [16]: Synergistic antitumor activity against mouse 4T1-Luc cells implanted in BALB/c mouse assessed as tumor growth inhibition at 10 mg/kg, ip administered thrice a week for 21 days in presence of anti-mouse PD-L1 relative to control. In kind it is functional. Conditions: 504 h, read-out: TGI, time 21 day. The method, boiled down: as §1
Data set [17] is described as follows: Toxicity in BALB/c mouse implanted with mouse 4T1-Luc cells assessed as body weight loss at 10 mg/kg, ip administered thrice a week for 21 days. In kind it is organism-based. Conditions: in vivo, 504 h, time 21 day. The method, boiled down: as §1
Data set [18] in a line: Toxicity in BALB/c mouse implanted with mouse 4T1-Luc cells assessed as body weight loss at 10 mg/kg, ip administered thrice a week for 21 days in presence of anti-mouse PD-L1. The format is organism-based. Conditions: in vivo, 504 h, time 21 day. The method, boiled down: as §1
The test system of another data set is 4T1-Luc. Kind of data set: Synergistic antitumor activity against mouse 4T1-Luc cells implanted in BALB/c mouse assessed as reduction in tumor growth at 10 mg/kg, ip administered thrice a week for 21 days in presence of anti-mouse PD-L1 by IVIS imaging analysis. The format is functional, organism-based. Conditions: time 21.0 day. The method, boiled down:
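On final day of the 4T1-Luc i.p. dosing study (n = 5 per group, thrice weekly for 21 days), anesthetized mice were imaged by IVIS 15 min after D-luciferin (150 mg/kg in PBS). Average tumor signal intensity was quantified.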

Voltage-gated inwardly rectifying potassium channel KCNH2, sequence (Q12809 whole entry): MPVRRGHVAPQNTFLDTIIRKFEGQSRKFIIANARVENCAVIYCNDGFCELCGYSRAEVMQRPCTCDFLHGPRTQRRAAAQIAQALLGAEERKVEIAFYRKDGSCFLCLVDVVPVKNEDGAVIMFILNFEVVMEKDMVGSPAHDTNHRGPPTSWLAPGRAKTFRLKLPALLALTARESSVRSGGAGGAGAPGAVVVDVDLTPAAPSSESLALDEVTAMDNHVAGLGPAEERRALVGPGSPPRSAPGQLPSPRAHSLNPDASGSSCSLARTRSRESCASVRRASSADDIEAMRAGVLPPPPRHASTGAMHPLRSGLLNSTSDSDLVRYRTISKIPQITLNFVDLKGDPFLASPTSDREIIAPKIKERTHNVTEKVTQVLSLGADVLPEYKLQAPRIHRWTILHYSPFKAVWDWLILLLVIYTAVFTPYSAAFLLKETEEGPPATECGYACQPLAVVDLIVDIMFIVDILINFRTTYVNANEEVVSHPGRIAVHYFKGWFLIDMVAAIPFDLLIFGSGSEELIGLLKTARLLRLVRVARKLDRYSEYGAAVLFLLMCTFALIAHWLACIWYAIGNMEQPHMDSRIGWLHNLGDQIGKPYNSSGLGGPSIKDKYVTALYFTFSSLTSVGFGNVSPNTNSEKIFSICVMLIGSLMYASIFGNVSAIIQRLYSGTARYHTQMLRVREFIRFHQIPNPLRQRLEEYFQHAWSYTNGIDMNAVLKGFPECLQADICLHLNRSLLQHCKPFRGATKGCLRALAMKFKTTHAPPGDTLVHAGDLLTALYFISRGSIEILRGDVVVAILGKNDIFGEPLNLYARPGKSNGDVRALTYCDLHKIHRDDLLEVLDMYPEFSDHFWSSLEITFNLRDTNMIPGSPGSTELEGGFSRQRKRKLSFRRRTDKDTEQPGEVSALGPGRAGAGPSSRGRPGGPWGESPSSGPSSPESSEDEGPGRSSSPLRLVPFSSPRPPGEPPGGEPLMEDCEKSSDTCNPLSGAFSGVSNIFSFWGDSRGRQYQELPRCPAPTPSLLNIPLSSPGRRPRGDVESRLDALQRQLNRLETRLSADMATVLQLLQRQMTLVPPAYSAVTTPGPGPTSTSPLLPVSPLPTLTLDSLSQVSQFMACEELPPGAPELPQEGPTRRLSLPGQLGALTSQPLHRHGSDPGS

In the case of `CCCCC#Cc1nc(N)c2nc(-c3cccs3)n([C@@H]3OC[C@@H](O)[C@H]3O)c2n1`, the “inhibition (INH)” value in [1] is on record as “Not Active”. For the same compound, the Activity result in data set [2], in data set [3], in data set [17] and in data set [18] was “Non-Toxic” throughout. The AUCt in data set [4] amounted to 550.95 ng·h/mL; in data set [10] it was 626.55 ng·h/mL. Besides, the results for the Cmax in data set [5] and in data set [11] were 1984.94 ng/mL and 1241.79 ng/mL, respectively. The Tmax (usually the time from dosing to the highest level) in [6] came out at 4.8 min; in [12], 15 min. Moreover, the clearance – broadly, a measure of how efficiently the substance is removed, as volume per time – in data set [7] turned out to be 60.5 mL/min/kg. Also, in data set [8], the Vdss – broadly, the apparent volume that relates the amount in the body to the concentration in plasma or blood – came to 0.69 L/kg. For the same compound, the t1/2 in data set [9] amounted to 9.6 min; in [13], 1.99 h. Besides, in [14], the F is recorded as 22.81%. Further, the inhibition in vivo at 10 mg/kg in data set [15] is 15%; in data set [16], 77%. Further, in the data set on 4T1-Luc, the outcome was Active.
